ChEMBL document CHEMBL5042523, “Novel Macrocyclic Peptidomimetics Targeting the Polo-Box Domain of Polo-Like Kinase 1” (J Med Chem, 2022)
The source made the active and inactive calls. No cut-off for these calls is given here. Where a SMILES comes first, the peptide text is derived from it. [ ]: non-standard residue; d: D form. pT = C[C@@H](OP(=O)(O)O)[C@H](N)C(=O)O

What was measured:
[1] = molecular target: Serine/threonine-protein kinase PLK2 (Homo sapiens) (UniProt Q9NYY3); test: Binding affinity to PlK2-PBD (unknown origin) using 5-carboxyfluorescein-Ahx-GPMQTS-pT-PKNG as substrate measured after 30 min by fluorescence polarization assay
Chain of Serine/threonine-protein kinase PLK2 (Homo sapiens) (Q9NYY3 whole entry, looked up): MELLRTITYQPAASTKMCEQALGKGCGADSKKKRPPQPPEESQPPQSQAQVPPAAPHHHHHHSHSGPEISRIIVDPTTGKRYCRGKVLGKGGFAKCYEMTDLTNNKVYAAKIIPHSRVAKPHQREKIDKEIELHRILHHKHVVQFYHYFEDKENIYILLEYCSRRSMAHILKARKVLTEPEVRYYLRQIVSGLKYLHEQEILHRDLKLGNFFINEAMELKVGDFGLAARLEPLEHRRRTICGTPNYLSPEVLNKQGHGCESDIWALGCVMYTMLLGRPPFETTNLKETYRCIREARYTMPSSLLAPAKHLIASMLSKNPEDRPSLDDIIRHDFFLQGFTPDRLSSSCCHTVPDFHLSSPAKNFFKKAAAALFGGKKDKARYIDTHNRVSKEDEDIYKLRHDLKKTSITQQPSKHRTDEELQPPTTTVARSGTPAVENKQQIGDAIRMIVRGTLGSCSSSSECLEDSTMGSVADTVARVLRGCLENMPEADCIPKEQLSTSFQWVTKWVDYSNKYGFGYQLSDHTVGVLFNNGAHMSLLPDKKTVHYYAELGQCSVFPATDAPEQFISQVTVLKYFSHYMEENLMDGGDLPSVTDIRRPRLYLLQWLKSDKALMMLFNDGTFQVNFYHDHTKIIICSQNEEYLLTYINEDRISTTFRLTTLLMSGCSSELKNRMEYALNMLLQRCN
Procedure, shortened: (§1)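 Competitive fluorescence polarization. E. coli-purified PBD used at its EC85 with 10 nM (final) 5-carboxyfluorescein-labelled phosphopeptide: GPMQTS-pT-PKNG probe for Plk2, GPLATS-pT-PKNG probe for Plk3. Buffer was 10 mM Tris-Cl pH 8.0, 1 mM EDTA, 50 mM NaCl, 0.01% NP-40, with test peptide over a concentration range. Polarization read 30 min after mixing. Three independent experiments.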

[2] = molecular target: Serine/threonine-protein kinase PLK3 (Homo sapiens) (UniProt Q9H4B4); test: Binding affinity to PlK3-PBD (unknown origin) using 5-carboxyfluorescein-Ahx-GPLATS-pT-PKNG as substrate measured after 30 min by fluorescence polarization assay; procedure, shortened: as §1
Chain of Serine/threonine-protein kinase PLK3 (Homo sapiens) (Q9H4B4 whole entry, looked up): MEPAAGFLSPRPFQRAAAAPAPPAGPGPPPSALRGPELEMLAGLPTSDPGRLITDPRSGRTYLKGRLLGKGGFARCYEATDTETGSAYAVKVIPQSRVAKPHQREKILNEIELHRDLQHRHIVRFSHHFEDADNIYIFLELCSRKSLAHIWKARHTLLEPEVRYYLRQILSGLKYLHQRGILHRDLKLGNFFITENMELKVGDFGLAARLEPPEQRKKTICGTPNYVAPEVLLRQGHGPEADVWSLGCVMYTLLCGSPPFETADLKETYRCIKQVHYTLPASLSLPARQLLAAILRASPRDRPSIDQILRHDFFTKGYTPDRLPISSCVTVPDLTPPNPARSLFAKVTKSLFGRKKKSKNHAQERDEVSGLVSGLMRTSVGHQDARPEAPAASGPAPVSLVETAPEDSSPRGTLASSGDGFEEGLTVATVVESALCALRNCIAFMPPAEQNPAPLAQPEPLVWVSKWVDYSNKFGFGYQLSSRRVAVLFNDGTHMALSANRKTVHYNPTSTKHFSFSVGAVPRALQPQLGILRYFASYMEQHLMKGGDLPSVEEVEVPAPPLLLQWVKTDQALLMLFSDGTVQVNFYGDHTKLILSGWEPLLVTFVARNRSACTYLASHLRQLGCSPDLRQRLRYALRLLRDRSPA

HeLa = test: Antiproliferative activity against human HeLa cell assessed as viable cells measured after 2 days by MTS assay; type: functional, cell-based; conditions: time 2.0 day
Procedure, shortened: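 HeLa cells, asynchronously growing, seeded at 2000 cells/100 μL in triplicate. Compound added for 24 h, then medium replaced and compound given for another 24 h (48 h continuous). MTS reagent added for 1–4 h at 37 °C, 5% CO2. Absorbance read at 490 nm. Three independent experiments, mean relative signal with s.d.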

[3] = Drug uptake in Wistar rat administered iv measured after 5 to 30 mins by PET imaging analysis; type: ADME, organism-based; conditions: in vivo, time 5-30 min

Structure (SMILES) | Activity [1] | Activity [2] | Activity (HeLa) | Drug uptake [3]
COC(=O)[C@H](CC(C)C)NC(=O)[C@@H]1CC[C@H]2OCCNC(=O)CC[C@H](NC(=O)c3cc(OCC(C)C)cc(OCC(C)C)c3)C(=O)N[C@@H](CO)C(=O)N[C@@H]([C@@H](C)OP(=O)(O)O)C(=O)N21 | inactive | inactive | Active | –
COC(=O)[C@H](CC(C)C)NC(=O)[C@@H]1CCCN1C(=O)[C@@H](NC(=O)[C@H](CO)NC(=O)[C@H](CCC(N)=O)NC(=O)[C@H](CCSC)NC(=O)[C@@H]1CCCN1)[C@@H](C)OP(=O)(O)O (H-PMQS[pT]PL-OMe) | – | – | – | Not Active
